# A selection: hits, their analogues and other compounds. The true share with any hit is near 1.7%.
# STEP block = inhibitors of human striatal-enriched phosphatase STEP; 0.25% of 360,000 active; P54829; recombinant STEP, OMFP fluorogenic substrate, fluorescence; inhibition, % at 20 µM;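 active = inhibition at 20 µM, scaled per plate between control wells, above about 37%, limit read from the data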;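 also: 0% = DMSO with enzyme and substrate and 100% = substrate only without enzyme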
#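 medium = Bis-Tris buffer pH 6.0, 2.5 mM DTT, 0.005% Tween 20 | test system = STEP (striatal-enriched tyrosine phosphatase) enzyme, cell-free | measure = normalized % inhibition | compound dosing = 20 µM, 1% DMSO | also added = 25 µM OMFP | schedule = reaction 20 min, ambient temperature | measured by = fluorescence read at 480 nm ex / 540 nm em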
# LMPTP inh = blocks human LMPTP phosphatase. P24666. recombinant LMPTP-A, OMFP fluorogenic substrate, fluorescence intensity. 0.22% of 360,000 active. inhibition, % at 20 µM;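 active = compounds that cut the enzyme signal by at least half of the control window in the single-dose screen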;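 also: plate controls were DMSO wells with enzyme plus substrate for no effect and substrate without enzyme for full effect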
#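 Test system – LMPTP-A enzyme · Amount – LMPTP-A at 0.625 nM final in the reaction · Buffer or medium – Bis-Tris pH 6.0, DTT, detergent · Reagent – OMFP 400 µM · Doses – single 20 µM dose · Schedule – reaction 50 min, room temperature, dark · Detection – fluorescence intensity of OMFP turnover product · Evaluation – percent inhibition versus substrate-only and uninhibited controls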
# DNMT1 block = blocks human DNA methyltransferase DNMT1; P26358; AID 588458; inhibition (reported as % activation of signal), % at 10 µM; DNMT1 molecular beacon, Hinp1I cleavage, fluorescence; 0.83% of 360,000 active; in the data active = inhibition above about 50%
# Scp-1 inhibitor = blocks human Scp-1 phosphatase activity; Recombinant Scp1, phosphopeptide, malachite green phosphate absorbance; inhibition, % at 20 µM; Q9GZU7; 0.88% of 340,000 active;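 active = inhibition above about 50% at 20 µM, limit read from the data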;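 also: plate controls were DMSO wells with enzyme for no effect and wells lacking enzyme for full effect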
#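 Material: truncated SCP-1 phosphatase (76-261aa) / Buffer or medium: 50 mM Tris acetate pH 5.5, 0.005% Tween-20, 10 mM MgCl2 / Compound dosing: one concentration, 20 µM, with 1.0% DMSO / Incubation: 45 min room-temperature reaction, 5 min colour, 30 min stabiliser / Detection: colorimetric free-phosphate detection, absorbance 630 nm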
# SUMO1 PPI mod = alters human SUMO1 binding to SIM partners | P63165 | SUMO1 binding to a labelled peptide, TR-FRET, 1 h | inhibition, % at 20 µM | 0.33% of 360,000 active; in the data active = inhibition above about 37%
# DNMT1 inh conf = DNMT1 inhibition confirmation, single concentration; AID 602385; shares compounds with DNMT1 block; 8% of 2,300 active; DNMT1 molecular beacon HinP1I cleavage, fluorescence; inhibition, % at 10 µM;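 active = average inhibition of at least 30% in the single-concentration confirmation test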
# DNMT1 interf = counter-screen for DNMT1 inhibitors: spectral interference. DNMT1 molecular beacon spectral interference counterscreen, fluorescence 485/520. activation (fluorescence interference), % at 10 µM. shares compounds with DNMT1 block. 1% of 2,300 active;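 active = activation of at least 30% at 10 µM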;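 also: DNMT1 catalytic domain with a HinP1I cleavage step and a FAM/dabcyl DNA beacon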
# Numbers without * were called inactive; . = no result shown.
SMILES,STEP block,LMPTP inh,DNMT1 block,Scp-1 inhibitor,SUMO1 PPI mod,DNMT1 inh conf,DNMT1 interf
CCc1cc(=O)oc2cc(C)c(CN3CCCC(C)C3)c(O)c12 (stereo unspecified),0,2,4,-13,27,.,.
O=C(c1coc(=O)c(Br)c1)N1CCCc2ccccc21,6,10,58*,19,9,2,3
CCS(=O)(=O)N1Cc2cc(C(=O)N(C)C)nc(-c3cccc(-c4ccc(F)cc4)c3)c2[C@@H]1CCO,.,-1,.,.,5,.,.
Nc1c(C(=O)Nc2ccccc2Cl)nnn1-c1ccc2c(c1)OCCO2,2,1,16,-7,6,.,.
O=C1NC(=S)S/C1=C\c1ccc(SCc2ccccc2)o1,12,7,82*,31,7,10,1
CCC1CN(C(=O)N2CCC(C(=O)NCCc3ccccc3)CC2)c2ccccc2O1 (stereo unspecified),0,0,-1,-3,-2,.,.
Cn1nc(C(C)(C)C)cc1C(=O)Sc1cccc(Br)c1,4,2,4,-7,1,.,.
CC(C)(C)c1ccc(C(=O)c2cn[nH]c2-c2ccccc2O)cc1,2,1,-3,-18,1,.,.
O=C(Nc1ccc(Br)cn1)c1cccc(-c2cc3ccccc3oc2=O)c1,5,12,64*,25,-3,1,-4
O=C(NNC(=O)c1ccc(NC(=O)c2ccccc2)cc1)c1ccc(F)cc1,25,48,22,39,22,.,.
O=C(NCCCN1CCCC1=O)c1ccc(Cl)c(S(=O)(=O)N2CCCCC2)c1,-3,1,6,7,-4,.,.
CSC1=NSC2=NC(=O)/C(=C/c3coc4ccc(O)cc4c3=O)C(=N)N12,-80,6,82*,22,42*,13,-3
O=C(CCCN1C(=O)/C(=C\c2ccccc2)SC1=S)Nc1ccc(C(=O)O)cc1,1,2,1,1,-23,.,.
Cc1ccccc1NC(=O)c1cc(-c2ccco2)nc2ccccc12,14,12,46,84*,1,1,3
O=C(CN(Cc1ccc(Br)cc1)S(=O)(=O)c1ccccc1)NCc1ccccn1,-1,-1,87*,4,-3,4,5
C=CCn1c(NC(=O)c2ccccc2Cl)c(C#N)c2nc3ccccc3nc21,4,12,64*,-7,53*,-1,-4
O=C(COC(=O)CCN1C(=O)/C(=C\C=C\c2ccccc2)SC1=S)Nc1cc(F)ccc1F,3,5,75*,-6,-5,12,4
O=C(CCCOc1ccc(Cl)cc1Cl)NNC(=O)c1ccc(NC(=O)c2ccccc2)cc1,6,69*,73*,41,0,0,-2
CCc1nc(NCc2cccs2)c2nnn(Cc3ccccc3)c2n1,4,-3,67*,.,1,0,4
N#CCCN(Cc1cccnc1)CN1C(=O)c2ccccc2C1=O,0,-3,14,.,-3,.,.
CC(C)C[C@H]1CNC(=O)C(=O)N1C[C@H](Cc1ccc(O)cc1)NC(=O)CC12CC3CC(CC(C3)C1)C2,.,-1,.,.,3,.,.
COc1ccc([N+](=O)[O-])c(OC)c1C(=O)NC(=O)Nc1nc(C)nc(C)n1,-3,0,0,-7,-8,.,.
Cc1ccc(OCCNC(=O)CNC(=O)c2ccc3c(c2)OCO3)cc1,0,0,2,-3,0,.,.
CCCOc1ccc(Cl)cc1/C=C1/C(=O)ON=C1C,2,1,2,-7,-1,.,.
CSc1ccc(/C=C/C(=O)OCC(=O)NC2CCCCCC2)cc1,-2,0,65*,.,-9,1,6
CCOC(=O)c1ccc(-c2ccc(/C=N/NC(=O)CN(c3cccc(C)c3)S(C)(=O)=O)o2)cc1,-2,1,57*,9,6,3,2
CN(C)S(=O)(=O)c1ccc2c(c1)C(CC(=O)O)OC2=O (stereo unspecified),-1,1,91*,2,4,6,11
